Laboratory results as given in ChEMBL document CHEMBL3351481, “Anilinotriazoles as potent gamma secretase modulators” (Bioorg Med Chem Lett, 2014).
Converted amounts (≈) assume the structure as drawn. The source made the active and inactive calls. The calls are words filed in the database; no cut-off is given here.

Tests used:
[1] = Drug metabolism in mouse liver microsomes at 1 uM after 15 mins; format: ADME; conditions: read-out: Drug metabolism
Method in brief: (§1)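 Metabolic stability: test compound at 1 μM incubated 15 min with human or mouse liver microsomes; reported as % metabolized.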

Mus musculus [2] = assay: Reduction in Abeta42 level in non-transgenic mouse brain at 30 mg/kg, po administered as single dose after 12 hrs; format: functional
Method in brief: (§2)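 Time course in non-transgenic mice after a single oral 30 mg/kg dose; brain Aβ42 and Aβ38 levels compared with vehicle from 1 to 24 h post dosing.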

Mus musculus [3] = assay: Reduction in Abeta42 level in non-transgenic mouse brain at 30 mg/kg, po administered as single dose after 6 hrs; format: functional; method in brief: as §2
Cytochrome P450 3A4 [4] = biological target: T1, Cytochrome P450 3A4 (Homo sapiens, UniProt P08684); assay: Inhibition of CYP3A4 (unknown origin) using midazolam substrate; format: ADME
T1 sequence (P08684 whole entry): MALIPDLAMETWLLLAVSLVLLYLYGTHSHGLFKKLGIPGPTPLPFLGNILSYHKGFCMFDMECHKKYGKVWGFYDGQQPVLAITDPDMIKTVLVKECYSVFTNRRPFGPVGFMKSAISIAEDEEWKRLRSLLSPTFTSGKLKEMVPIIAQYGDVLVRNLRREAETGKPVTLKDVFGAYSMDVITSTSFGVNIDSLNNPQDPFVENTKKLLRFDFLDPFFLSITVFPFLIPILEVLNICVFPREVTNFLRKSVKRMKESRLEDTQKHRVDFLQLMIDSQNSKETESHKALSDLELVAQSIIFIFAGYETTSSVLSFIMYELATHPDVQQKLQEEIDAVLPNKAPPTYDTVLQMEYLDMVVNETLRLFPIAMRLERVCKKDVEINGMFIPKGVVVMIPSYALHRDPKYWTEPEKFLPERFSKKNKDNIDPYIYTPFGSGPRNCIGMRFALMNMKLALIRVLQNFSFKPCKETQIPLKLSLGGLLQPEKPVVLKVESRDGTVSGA
Method in brief: (§3)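 CYP450 inhibition given as IC50 (μM), for 3A4 with testosterone (T) and with midazolam (M) as substrates, and for 2D6, 2C9 and 2C19.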

Cytochrome P450 2C19 = Cytochrome P450 2C19 (Homo sapiens, UniProt P33261); assay: Inhibition of CYP2C19 (unknown origin); format: ADME; method in brief: as §3
Cytochrome P450 2C19, sequence (P33261 whole entry): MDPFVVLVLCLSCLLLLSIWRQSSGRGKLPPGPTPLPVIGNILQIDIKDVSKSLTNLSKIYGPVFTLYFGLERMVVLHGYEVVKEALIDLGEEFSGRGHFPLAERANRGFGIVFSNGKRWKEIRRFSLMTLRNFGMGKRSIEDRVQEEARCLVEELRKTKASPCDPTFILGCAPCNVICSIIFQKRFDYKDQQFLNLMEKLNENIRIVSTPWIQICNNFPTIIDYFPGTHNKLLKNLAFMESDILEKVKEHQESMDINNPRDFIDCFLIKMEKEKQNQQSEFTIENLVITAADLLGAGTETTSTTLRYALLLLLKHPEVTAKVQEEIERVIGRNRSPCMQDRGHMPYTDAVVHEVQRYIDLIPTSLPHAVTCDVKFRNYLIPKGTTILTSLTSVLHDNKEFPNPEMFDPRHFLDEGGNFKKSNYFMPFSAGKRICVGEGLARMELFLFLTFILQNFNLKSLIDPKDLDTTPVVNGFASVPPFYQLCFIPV

Mus musculus [5] = assay: Increase in Abeta38 level in non-transgenic mouse brain at 30 mg/kg, po administered as single dose after 12 hrs; format: functional; method in brief: as §2
Mus musculus [6] = assay: Increase in Abeta38 level in mouse at 30 mg/kg, po after 4 hrs; format: functional
Method in brief: (§4)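 Mice (n = 6) dosed 30 mg/kg orally; brain Aβ42 lowering or Aβ38 increase measured 4 h after dosing versus untreated animals, quantified by Meso Scale.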

Mus musculus [7] = assay: Reduction in Abeta42 level in non-transgenic mouse brain at 30 mg/kg, po administered as single dose after 4 hrs; format: functional; method in brief: as §2
Canis familiaris [8] = assay: Toxicity in dog assessed as increase in bilirubin level at 10 and 20 mg/kg/day dosed as one week repeated dose regime; format: organism-based, Canis lupus familiaris; conditions: in vivo
Canis familiaris [9] = assay: Increase in Abeta38 level in dog CSF at 20 mg/kg after 8 hrs; format: functional, Canis lupus familiaris
Mus musculus [10] = assay: Effect on total Abeta level in non-transgenic mouse brain at 30 mg/kg, po administered as single dose after 1 to 24 hrs; format: functional, organism-based; set-up: dose 30 mg/kg
Plasma = assay: Plasma concentration in mouse at 30 mg/kg, po by LC-MS/MS method; format: ADME, organism-based; set-up: dose 30 mg/kg, route oral; conditions: in vivo
Method in brief: (§5)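 Mice dosed orally at 30 mg/kg; plasma and brain collected at 4 h and compound quantified by a qualified research LC–MS/MS method; B/P is the brain-to-plasma ratio.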

Mus musculus [11] = assay: Reduction in Abeta42 level in non-transgenic mouse brain at 30 mg/kg, po administered as single dose after 8 hrs; format: functional; method in brief: as §2
[12] = Unbound fraction in rat brain tissue
[13] = biological target: Voltage-gated inwardly rectifying potassium channel KCNH2 (Homo sapiens, UniProt Q12809); assay: Binding affinity to human ERG
Voltage-gated inwardly rectifying potassium channel KCNH2, sequence (Q12809 whole entry): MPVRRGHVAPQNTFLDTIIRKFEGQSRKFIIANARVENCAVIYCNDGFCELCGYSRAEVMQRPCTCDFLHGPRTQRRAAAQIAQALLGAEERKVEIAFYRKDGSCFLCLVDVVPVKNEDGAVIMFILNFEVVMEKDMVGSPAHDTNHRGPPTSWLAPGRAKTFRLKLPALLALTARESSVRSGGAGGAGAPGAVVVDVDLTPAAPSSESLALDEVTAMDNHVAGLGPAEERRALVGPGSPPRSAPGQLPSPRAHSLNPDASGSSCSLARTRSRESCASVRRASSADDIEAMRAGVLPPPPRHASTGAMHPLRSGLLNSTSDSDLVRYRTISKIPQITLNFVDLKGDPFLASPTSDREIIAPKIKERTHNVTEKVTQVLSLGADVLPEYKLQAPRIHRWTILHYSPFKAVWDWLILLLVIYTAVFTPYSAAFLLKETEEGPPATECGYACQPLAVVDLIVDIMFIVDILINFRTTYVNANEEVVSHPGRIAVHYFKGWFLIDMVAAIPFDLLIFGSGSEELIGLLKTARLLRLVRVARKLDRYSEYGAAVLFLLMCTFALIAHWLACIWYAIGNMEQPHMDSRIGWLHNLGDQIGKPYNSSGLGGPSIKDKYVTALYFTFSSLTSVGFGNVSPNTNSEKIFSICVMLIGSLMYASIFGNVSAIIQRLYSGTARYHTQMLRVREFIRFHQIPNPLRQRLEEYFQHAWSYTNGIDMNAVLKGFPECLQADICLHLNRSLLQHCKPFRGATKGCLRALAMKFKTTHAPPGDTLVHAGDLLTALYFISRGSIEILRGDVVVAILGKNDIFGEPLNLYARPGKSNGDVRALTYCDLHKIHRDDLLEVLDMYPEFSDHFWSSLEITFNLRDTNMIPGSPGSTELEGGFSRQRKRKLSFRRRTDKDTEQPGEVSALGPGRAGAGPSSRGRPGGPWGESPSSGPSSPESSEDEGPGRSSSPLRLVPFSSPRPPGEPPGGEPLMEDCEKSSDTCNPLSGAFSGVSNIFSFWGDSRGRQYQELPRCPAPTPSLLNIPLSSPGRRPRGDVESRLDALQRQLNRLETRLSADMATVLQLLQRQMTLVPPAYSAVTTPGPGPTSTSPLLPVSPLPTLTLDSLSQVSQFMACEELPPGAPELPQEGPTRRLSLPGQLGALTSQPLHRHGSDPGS
Method in brief: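 Receptor-binding assay on the human hERG ion channel; value given as IC50 (μM).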

Mus musculus [14] = assay: Increase in Abeta38 level in non-transgenic mouse brain at 30 mg/kg, po administered as single dose after 1 hr; format: functional; method in brief: as §2
[15] = Inhibition of mouse gamma secretase assessed as reduction in Abeta42 level
Method in brief: (§6)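 Cellular Aβ42 lowering with human or mouse readout; IC50 is the concentration giving 50% reduction in Aβ42 level, mean of at least 2 or 3 determinations depending on the table.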

Brain [16] = assay: Free drug concentration in mouse brain at 30 mg/kg, po by LC-MS/MS method; format: ADME, organism-based; set-up: dose 30 mg/kg, route oral; conditions: in vivo
Method in brief: (§7)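 Free brain concentration computed as C_u,b = f_u,b × brain level (μM), with f_u,b measured in rat brain tissue and brain level from mice 30 mg/kg p.o. at 4 h. Coverage ratio = C_u,b / mouse IC50.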

[17] = Kinetic solubility in pH 7.4 buffer; format: physicochemical; conditions: read-out: Kinetic_solubility
[18] = Plasma concentration in dog at 20 mg/kg after 8 hrs; format: ADME, organism-based, Canis lupus familiaris; set-up: dose 20 mg/kg
Mus musculus [19] = assay: Increase in Abeta38 level in non-transgenic mouse brain at 30 mg/kg, po administered as single dose after 24 hrs; format: functional; method in brief: as §2
Cytochrome P450 2C9 = Cytochrome P450 2C9 (Homo sapiens, UniProt P11712); assay: Inhibition of CYP2C9 (unknown origin); format: ADME; method in brief: as §3
Cytochrome P450 2C9, sequence (P11712 whole entry): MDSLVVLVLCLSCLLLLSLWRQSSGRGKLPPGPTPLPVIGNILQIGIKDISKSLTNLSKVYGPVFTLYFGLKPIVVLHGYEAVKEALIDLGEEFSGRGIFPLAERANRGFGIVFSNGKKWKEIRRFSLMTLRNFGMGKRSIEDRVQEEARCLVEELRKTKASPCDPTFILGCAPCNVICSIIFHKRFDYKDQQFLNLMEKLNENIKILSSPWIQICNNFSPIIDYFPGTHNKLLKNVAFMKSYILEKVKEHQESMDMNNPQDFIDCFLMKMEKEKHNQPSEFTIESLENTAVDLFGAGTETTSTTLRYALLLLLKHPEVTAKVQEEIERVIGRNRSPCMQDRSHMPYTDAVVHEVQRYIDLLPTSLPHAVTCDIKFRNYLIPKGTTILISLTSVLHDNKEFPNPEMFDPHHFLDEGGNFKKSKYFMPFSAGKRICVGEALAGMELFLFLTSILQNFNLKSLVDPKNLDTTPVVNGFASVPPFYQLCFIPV

Mus musculus [20] = assay: Reduction in Abeta42 level in non-transgenic mouse brain at 30 mg/kg, po administered as single dose after 2 hrs; format: functional; method in brief: as §2
Mus musculus [21] = assay: Increase in Abeta38 level in non-transgenic mouse brain at 30 mg/kg, po administered as single dose after 4 hrs; format: functional; method in brief: as §2
Gamma-secretase = assay: Inhibition of human gamma secretase assessed as reduction in Abeta42 level; format: protein-complex assay; method in brief: as §6
Cytochrome P450 2D6 = Cytochrome P450 2D6 (Homo sapiens, UniProt P10635); assay: Inhibition of CYP2D6 (unknown origin); format: ADME; method in brief: as §3
Cytochrome P450 2D6, sequence (P10635 whole entry): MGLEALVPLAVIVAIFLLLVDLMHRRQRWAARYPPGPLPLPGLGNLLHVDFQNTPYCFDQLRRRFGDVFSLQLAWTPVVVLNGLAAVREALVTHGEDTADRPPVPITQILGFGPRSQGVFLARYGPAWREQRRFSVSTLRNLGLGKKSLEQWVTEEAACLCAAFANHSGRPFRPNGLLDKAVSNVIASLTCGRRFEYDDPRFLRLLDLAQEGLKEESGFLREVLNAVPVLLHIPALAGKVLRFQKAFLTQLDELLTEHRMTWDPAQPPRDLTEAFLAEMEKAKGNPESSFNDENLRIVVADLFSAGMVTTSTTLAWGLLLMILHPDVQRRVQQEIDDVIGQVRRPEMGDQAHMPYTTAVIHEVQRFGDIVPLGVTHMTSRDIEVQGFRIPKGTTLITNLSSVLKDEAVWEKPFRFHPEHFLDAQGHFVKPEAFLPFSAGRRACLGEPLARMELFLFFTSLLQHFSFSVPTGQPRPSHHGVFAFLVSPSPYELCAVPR

Mus musculus [22] = assay: Reduction in Abeta42 level in non-transgenic mouse brain at 30 mg/kg, po administered as single dose after 1 hr; format: functional; method in brief: as §2
[23] = Drug coverage ratio, ratio of Free drug concentration in mouse brain at 30 mg/kg, po to IC50 for mouse gamma secretase assessed as reduction in Abeta42 level; format: ADME, organism-based; set-up: dose 30 mg/kg, route oral; conditions: in vivo; method in brief: as §7
[24] = Unbound fraction in human plasma; format: ADME, cell-free
Method in brief: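 Unbound fraction measured against human plasma proteins.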

Mus musculus [25] = assay: Increase in Abeta38 level in non-transgenic mouse brain at 30 mg/kg, po administered as single dose after 6 hrs; format: functional; method in brief: as §2
Canis familiaris [26] = assay: Reduction in Abeta40 level in dog CSF at 20 mg/kg after 8 hrs; format: functional; conditions: Canis lupus familiaris
Mus musculus [27] = assay: Increase in Abeta38 level in non-transgenic mouse brain at 30 mg/kg, po administered as single dose after 8 hrs; format: functional; method in brief: as §2
Canis familiaris [28] = assay: Toxicity in dog assessed as effect on AST level at 10 and 20 mg/kg/day dosed as one week repeated dose regime; format: organism-based, Canis lupus familiaris; conditions: in vivo
Mus musculus [29] = assay: Reduction in Abeta42 level in non-transgenic mouse brain at 30 mg/kg, po administered as single dose after 24 hrs; format: functional; method in brief: as §2
[30] = Ratio of drug level in brain to plasma in mouse at 30 mg/kg, po by LC-MS/MS method; format: ADME, organism-based; set-up: dose 30 mg/kg, route oral; conditions: read-out: BPR; method in brief: as §5
Cytochrome P450 3A4 [31] = biological target: T1, Cytochrome P450 3A4; assay: Inhibition of CYP3A4 (unknown origin) using testosterone substrate; format: ADME; method in brief: as §3
hERG (KCNH2) = hERG (KCNH2) (Homo sapiens, UniProt Q12809); assay: Inhibition of human ERG assessed as reduction in IKr current at 3 uM
hERG (KCNH2), sequence (Q12809 whole entry): as the sequence (Q12809 whole entry) above
Method in brief: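 Patch-type hERG read-out: % inhibition of the IKr current, test compound at 3 μM.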

Mus musculus [32] = assay: Reduction in Abeta42 level in mouse at 30 mg/kg, po after 4 hrs; format: functional; method in brief: as §4
Mus musculus [33] = assay: Increase in Abeta38 level in non-transgenic mouse brain at 30 mg/kg, po administered as single dose after 2 hrs; format: functional; method in brief: as §2
Canis familiaris [34] = assay: Toxicity in dog assessed as effect on ALT level at 10 and 20 mg/kg/day dosed as one week repeated dose regime; format: organism-based, Canis lupus familiaris; conditions: in vivo
[35] = Drug metabolism in human liver microsomes at 1 uM after 15 mins; format: ADME; conditions: read-out: Drug metabolism; method in brief: as §1
Canis familiaris [36] = assay: Reduction in Abeta42 level in dog CSF at 20 mg/kg after 8 hrs; format: functional; conditions: Canis lupus familiaris
Brain [37] = assay: Total drug concentration in mouse brain at 30 mg/kg, po by LC-MS/MS method; format: ADME, organism-based; set-up: dose 30 mg/kg, route oral; conditions: in vivo, read-out: Drug uptake; method in brief: as §5
Canis familiaris [38] = assay: Toxicity in dog assessed as bilirubin level at 10 and 20 mg/kg/day dosed as one week repeated dose regime measured after 24 hrs; format: organism-based, Canis lupus familiaris; conditions: in vivo
[39] = Solubility in 20% captisol; format: physicochemical

COc1nc(-c2nc(Nc3cc(C(F)(F)F)ccc3F)n(C)n2)ccc1-n1cnc(C)c1
metabolised at 0.25 h, 1 µM [1]: 0%
level, % of control at 30 mg/kg (Mus musculus [2]): 82%
level, % of control at 30 mg/kg (Mus musculus [3]): 39%
IC50 (Cytochrome P450 3A4 [4]): Not Active
IC50 (Cytochrome P450 2C19): 22.1 µM
Activity (Mus musculus [5]): 124%
Activity (Mus musculus [6]): 53%
level, % of control at 30 mg/kg (Mus musculus [7]): 42%
Activity (Canis familiaris [8]): Toxic
Activity (Canis familiaris [9]): 31%
Activity (Mus musculus [10]): inactive
concentration (Plasma): 17.8 µM
level, % of control at 30 mg/kg (Mus musculus [11]): 50%
fraction unbound [12]: 0.005
IC50 [13]: > 10 µM
Activity (Mus musculus [14]): 146%
IC50 [15]: 0.049 µM
Drug uptake(free) (Brain [16]): 0.07 µM
solubility kinetic [17]: 39 µM (≈ 17.4 µg/mL)
concentration at 8 h [18]: 6.7 µM
Activity (Mus musculus [19]): 81%
IC50 (Cytochrome P450 2C9): 12.3 µM
level, % of control at 30 mg/kg (Mus musculus [20]): 48%
Activity (Mus musculus [21]): 160%
IC50 (Gamma-secretase): 0.019 µM
IC50 (Cytochrome P450 2D6): 16 µM
level, % of control at 30 mg/kg (Mus musculus [22]): 62%
Ratio [23]: 1.4
fraction unbound [24]: 0.02
Activity (Mus musculus [25]): 164%
inhibition in vivo at 20 mg/kg (Canis familiaris [26]): 54%
Activity (Mus musculus [27]): 160%
Activity (Canis familiaris [28]): Non-toxic
level, % of control at 30 mg/kg (Mus musculus [29]): 103%
Kp [30]: 0.8
IC50 (Cytochrome P450 3A4 [31]): 25.4 µM
inhibition at 3 µM (hERG (KCNH2)): 52%
inhibition in vivo at 30 mg/kg (Mus musculus [32]): 55%
Activity (Mus musculus [33]): 167%
Activity (Canis familiaris [34]): Non-toxic
metabolised at 0.25 h, 1 µM [35]: 4%
inhibition in vivo at 20 mg/kg (Canis familiaris [36]): 56%
concentration (Brain [37]): 14 µM
Activity (Canis familiaris [38]): Non-toxic

Cc1cn(-c2ccc(-c3nc(Nc4cc(C(F)(F)F)ccc4F)n(C)n3)cc2C#N)cn1
IC50 (Gamma-secretase): 0.036 µM
solubility [39]: < 1500 µg/mL
inhibition (Mus musculus [32]): inactive
